Experimental data from different studies.
Lines come from different studies, so protocols differ.
Target: Rho-associated protein kinase 2 (ROCK2, Homo sapiens, UniProt O75116)

c1cncc(-c2cccc(Nc3nccc(NC4CCCCC4)n3)c2)c1  remaining binding (binding; competition with immobilised ligand; 10 µM): 25%
N#Cc1ccccc1CSc1nnc2c(n1)[nH]c1ccccc12  remaining binding (binding; competition with immobilised ligand; 10 µM): 80%
C[C@@H](c1cccc(C#N)c1)n1cc(Cl)cc(C(N)=O)c1=N  remaining binding (cell-free assay; competition with immobilised ligand; 1 µM): 90%
F[C@@H]1CCN(c2nccc(-c3cnn4ncccc34)n2)C1  remaining binding (binding; 1 µM): 100%
O=C(NCC1CCOCC1)c1n[nH]cc1NC(=O)c1c(F)cccc1F  remaining binding (binding; competition with immobilised ligand; 1 µM): 64%
Cc1cc(-n2nc(Cc3cc(F)cc(C(F)(F)F)c3)nc2C)ccc1C(N)=O  remaining binding (cell-free assay; competition with immobilised ligand; 1 µM): 96%
C[C@@H]1CCN(c2nccc(-c3cnn4ncccc34)n2)C1  remaining binding (binding; 1 µM): 98%
CN1CCN(c2cnc3c(C4CCN(C(=O)c5ccc(OC(F)(F)F)cc5N)CC4)ncnc3c2)CC1  remaining binding (cell-free assay; competition with immobilised ligand; 1 µM): 100%
Cc1cnn2ncc(-c3ccnc(N(C)C)n3)c2c1  remaining binding (binding; 1 µM): 95%
COCCOc1nc(-c2ccc(Cl)nc2)nc2c1CN(C(=O)c1ncn3ccccc13)CC2  remaining binding (cell-free assay; competition with immobilised ligand; 0.1 µM): 76%
O=C(c1ccc(Nc2nccc(-c3cc4ccccc4s3)n2)cc1)N1CCC(N2CCCC2)CC1  remaining binding (binding; competition with immobilised ligand; 1 µM): 7.4%
COc1cnc(Nc2cccc(S(N)(=O)=O)c2)nc1N1CCN(c2ccccc2)C(=O)C1  remaining binding (binding; competition with immobilised ligand; 1 µM): 78%
N[C@H]1CCN(c2nccc(-c3cnn4ncccc34)n2)C1  remaining binding (binding; 1 µM): 100%
FC(F)(F)Oc1cccc(-c2cnc3ccc(-c4ccncc4)nn23)c1  remaining binding (binding; competition with immobilised ligand; 5 µM): 42%
CN(C)c1nccc(-c2cnc3ncccn23)n1  remaining binding (binding; 1 µM): 100%
C[C@@H]1CN(c2ccc3ncc(-c4ccc5[nH]nc(C6CC6)c5c4)n3n2)C[C@H](C)O1  remaining binding (binding; competition with immobilised ligand; 50 nM): 69%
O=C(NCCCN1CCOCC1)c1ccc(Nc2ncc(Cl)c(-c3ccc(Cl)s3)n2)cc1  remaining binding (binding; competition with immobilised ligand; 1 µM): 61%
CC1=C(C#N)C(c2ccc3c(c2)c(NC(=O)c2ccccc2C)nn3C)C(C#N)=C(C)N1  remaining binding (cell-free assay; competition with immobilised ligand; 1 µM): 93%
CNC(=O)[C@@H]1CC[C@@H](n2c(-c3ccc4cnccc4c3)nc3ccc(C(=O)NCc4cccc(C(N)=O)c4)cc32)C1  remaining binding (binding; competition with immobilised ligand; 1 µM): 100%
CN(C)C(=O)Cn1cc(-c2nc(C3(c4ccc(-c5cnc(N)nc5)cc4)CC3)no2)cn1  remaining binding (cell-free assay; competition with immobilised ligand; 1 µM): 89%
C=CC(=O)N1CCC(C(=O)NCC(=O)N2CCN(c3nc(-c4cnc(N)nc4C(F)F)nc(N4CCOCC4)n3)CC2)CC1  remaining binding (binding; competition with immobilised ligand; 1 µM): 90%
O=C(c1ccc(Nc2ncc(Cl)c(-c3ccc(Cl)s3)n2)cc1)N1CCC(N2CCCC2)CC1  remaining binding (binding; competition with immobilised ligand; 1 µM): 4.3%
N#CC1(c2ccccn2)CCN(Cc2cc(C(=O)N3CCCC3)c(=O)n3ccccc23)CC1  remaining binding (cell-free assay; competition with immobilised ligand; 1 µM): 72%
COc1ccnn2ncc(-c3ccnc(N(C)C)n3)c12  remaining binding (binding; 1 µM): 100%
